From PubChem BioAssay
The list is not random: actives were taken first. Their share in the collection is about 2.6%.
MT stabilize HCS: microtubule stabilizers in HeLa cells; HeLa tubulin immunostaining HCS, 24 h; share of cells brighter than vehicle mean+2SD; % tubulin-high responders, % at 10 µM; 0.83% of 200,000 active;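 active = plate Z-score above 3 for both tubulin-high and condensed-nucleus cell shares, with cell loss under 80%, at 10 µM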;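 note: anti alpha tubulin signal scored within the nucleus-defined area of each cell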
NPY Y1 blocker: NPY-Y1 (human) receptor antagonism | AID 1040 | P25929 | 1% of 200,000 active | inhibition, % at 3.6 µM | HEK293-CNG Y1 cells, membrane potential fluorescence; NPY at EC95, then isoproterenol;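 active = inhibition above the campaign mean inhibition of all tested compounds plus 3 SD, cut at about 20% in these data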;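 note: 0% = DMSO wells given NPY plus isoproterenol and 100% = isoproterenol alone without NPY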
Target sequence (P25929 whole entry, looked up): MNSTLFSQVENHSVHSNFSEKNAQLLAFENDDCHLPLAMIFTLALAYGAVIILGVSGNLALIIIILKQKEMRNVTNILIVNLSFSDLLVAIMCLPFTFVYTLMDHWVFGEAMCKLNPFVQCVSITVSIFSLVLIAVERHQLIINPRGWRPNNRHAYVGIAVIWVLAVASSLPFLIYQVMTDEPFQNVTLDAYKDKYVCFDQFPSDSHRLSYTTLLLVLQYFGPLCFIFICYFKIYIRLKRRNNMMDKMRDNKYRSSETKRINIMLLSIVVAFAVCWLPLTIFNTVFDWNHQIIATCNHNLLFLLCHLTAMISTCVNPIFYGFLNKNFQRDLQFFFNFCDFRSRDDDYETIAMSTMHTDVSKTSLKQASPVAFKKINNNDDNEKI
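Assay system: HEK293 cells with Y1 receptor plus CNG channel | Probe or stimulus: NPY (25 nM), isoproterenol (1 µM), Ro 20-1724 (25 µM) | Timing: Compound incubation 1 h at room temperature, readout 45 min post-stimulation | Measured by: Membrane-potential fluorescent dye readout | Benchmarks: High control isoproterenol alone, low control NPY with isoproterenol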
NPY2 pot ag: potentiates or activates human NPY-Y2 receptor; P49146; cells expressing NPY-Y2, potentiator/agonist read-out; activation, % at 3.6 µM; 0.45% of 220,000 active; AID 1359; in the data active = activation above about 27%;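 note: cells stimulated with NPY near EC25 plus isoproterenol at EC100; 0% = vehicle plus submaximal agonist and 100% = vehicle plus saturating agonist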
NPY Y2 blocker: blocks the human neuropeptide Y Y2 receptor | NPY-Y2 expressing cells, antagonist mode | inhibition, % at 2.7 µM | AID 793 | P49146 | 0.99% of 140,000 active; in the data active = inhibition above about 17%;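 note: 0% = vehicle with agonist challenge and 100% = reference antagonist with challenge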
b-catenin transl: modulators of beta-catenin nuclear translocation; HeLa beta-catenin nuclear translocation, immunofluorescence imaging; 0.3% of 190,000 active; nuclear translocation activity, % at 5 µM;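 active = nuclear translocation activity above 50% at 5 µM, with a well cell count of 50 or more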;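 note: per-cell ratio of nuclear to cytoplasmic median beta-catenin stain intensity; plate controls were DMSO negative control for no effect and GSK-3 inhibitor IX positive control for full effect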
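Test system: human HeLa cells, native beta-catenin. Compound dosing: 5 µM primary single dose, 0.1% DMSO, 0.02–20 µM confirmation series. Incubation: compound exposure 24 h at 37°C. Detection: beta-catenin immunostaining with DAPI counterstain, 20x imaging, 6 fields/well. Read-out basis: Nuclear/cytoplasmic beta-catenin signal ratio, % activation.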
NPY-Y1 PAM-ag: human NPY-Y1 potentiation or agonism, primary screen; P25929; NPY-Y1 expressing cells, potentiator/agonist activation; activation, % at 3.6 µM; 0.37% of 220,000 active; AID 1304; in the data active = activation above about 33%, passing the limit was not always enough;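 note: cells stimulated with NPY at EC10 then isoproterenol at EC100; 0% = low agonist plus stimulus and 100% = saturating agonist plus stimulus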
* marks the source's active call; other numbers are inactive results; ? = inconclusive; nt = no result shown.

SMILES | MT stabilize HCS | NPY Y1 blocker | NPY2 pot ag | NPY Y2 blocker | b-catenin transl | NPY-Y1 PAM-ag
CCOC(=O)c1sc(N(Cc2ccccc2)C(=O)COC(=O)c2ccc(O)cc2)nc1C | 6 | 42* | -35 | 26* | -2 | -37
CSc1nc(C)cc(OCC(=O)N/N=C/c2ccccc2O)n1 | 17* | -6 | -6 | 3 | 94* | -12
O=C(/C=C/c1ccco1)Nc1ccc(N2CCCC2)cc1 | 25* | 2 | 1 | 2 | 7 | 11
N/C(=N\OC(=O)c1ccc(Cl)cc1)c1ccc(Cl)cc1 | 1 | 7 | 3 | 0 | -2 | 2
COc1ccc(/C=N/NC(=O)c2[nH]nc3c2CCc2ccccc2-3)cc1OC | 22* | 11 | 2 | 5 | 127* | -9
CCOc1ccccc1C(=O)N1c2ccccc2Sc2ccccc21 | 3 | -1 | 7 | 1 | nt | 8
Cc1ccccc1N=C1NN=C(c2ccccc2F)CS1 | 4 | 4 | -12 | 0 | 1 | -8
C=CCOc1ccc(C2C(C#N)=C(N)N(Nc3ccccc3)C3=C2C(=O)CC(C)(C)C3)cc1OC (centres undefined) | 32* | 0 | 6 | -3 | 2 | -29
O=C(/C=N/O)Nc1ccc2sc3ccccc3c2c1 | nt | nt | 8 | nt | 0 | 14
C=CCOc1ccc2nc(NC(=O)OC)[nH]c2c1 | 38* | 9 | -13 | 1 | 109* | -27
COc1ccc(-n2c(SC(C)C(=O)Nc3ncc(Cl)cc3Cl)nc3ccccc32)cc1 (centres undefined) | 18* | 10 | -6 | 9 | 13 | -11
Cc1cc(C)cc(OCC(=O)Nc2ccc3c(c2)C(=O)c2ccccc2C3=O)c1 | 2 | -5 | 3 | 2 | 2 | 6
COc1ccc(N2CCc3c(C)nc4c(OC)cccc4c32)cc1 | 26* | 18 | -30 | nt | 104* | -52
Nc1nc(-c2ccc(Cl)cc2)nn1C(=O)c1cccs1 | 2 | -6 | -12 | nt | -3 | 11
CC1CCN(c2ccccc2NC(=S)NC(=O)c2ccco2)CC1 | 2 | 35* | -25 | 12 | nt | -48
COc1ccc(OC)c(Nc2ncnc3c2cnn3-c2cccc(C)c2)c1 | 35* | 18 | -18 | 4 | 1 | -5
CCOC(=O)C(=CNNc1cccc(Cl)c1)C(=O)OCC | nt | nt | 54* | nt | 1 | 62*
Cc1ccc(C(c2nnnn2CCc2ccccc2)N2CCC(C)CC2)cc1 (centres undefined) | 3 | 2 | 9 | 10 | nt | -6
COc1ccc(CC(=O)NCc2cccs2)cc1 | 43* | 8 | -10 | 0 | 54* | -15
CCCn1nc(CC(=O)OCC)c2ccccc2c1=O | 2 | 2 | -6 | 1 | -1 | 8
COc1ccc(-c2n[nH]c(C)c2-c2ccc(Cl)cc2)c(O)c1 | 5 | -12 | 18 | 0 | 0 | 23
O=C(Cc1ccccc1)N1CCc2ccccc21 | 2 | 4 | -13 | 4 | 0 | -10
Cc1ccc(-c2cnc(NCc3cc4c(cc3[N+](=O)[O-])OCO4)n2C)cc1C | 3 | -16 | 88* | nt | 1 | 102*
COc1ccc(Cn2c(=O)c3[nH]cnc3n(-c3ccccc3C)c2=O)cc1 | nt | nt | -18 | nt | 73* | -15
COc1ccc(C(=O)C[n+]2cc(-c3ccc(OC)cc3)n3c2CCCC3)cc1 | 2 | 1 | -1 | nt | 0 | 4
SMILES | MT stabilize HCS | NPY Y1 blocker | NPY2 pot ag | NPY Y2 blocker | b-catenin transl | NPY-Y1 PAM-ag
CC(CCc1ccccc1)NCC(O)COc1ccccc1 (centres undefined) | 11 | -10 | 100* | nt | -1 | 104*
CC(=O)N[C@@H](C)C(=O)N1CCN(S(=O)(=O)c2ccc(Cl)cc2)CC1 | 4 | 1 | 10 | nt | -3 | 0
CC(C)NCC(O)c1ccc(NS(C)(=O)=O)cc1 (centres undefined) | nt | -15 | 78 | nt | 0 | 96*
CSc1nc2ccccc2cc1/C=C(\C#N)c1ccccc1 | 36* | 1 | -1 | 4 | 1 | -12
Cc1ccc2c(CC(=O)NC3CCCc4ccccc43)coc2c1 (centres undefined) | 3 | 0 | -5 | 5 | 2 | -31
COc1ccc(C(=O)N2CC3(CC(c4ccc(Cl)cc4)=NO3)C[C@H]2C(=O)NCC(N)=O)cc1 (some centres undefined) | 3 | 2 | 2 | 4 | 0 | -10
O=C(CNc1cccc2ccccc12)N/N=C/C(Br)=C/c1ccccc1 | 48* | 2 | -7 | 1 | 0 | 2
CCOC(=O)Cn1c(=O)c2c(nc(Br)n2Cc2ccccc2Cl)n(C)c1=O | 3 | 4 | -13 | 4 | -2 | -36
COc1ccc2cc(-c3[nH]ncc3CN3CCCC3c3nonc3C)ccc2c1 (centres undefined) | 11* | 3 | -4 | nt | 2 | 8
CCC(C)(C)NC(=O)CN(CC1CCCO1)C(=O)CCC(=O)Nc1nccs1 (centres undefined) | 3 | -4 | 5 | 0 | -4 | 6
CCCC12CN3CC(C)(CN(C1)C3c1cccs1)C2=O (centres undefined) | nt | nt | -10 | nt | 0 | 17
Cc1ccc(NC(=O)N2CCC(=O)N2)cc1 | 1 | -1 | -8 | 3 | nt | 3
CC1=C(C(=O)OCC2CCCO2)C(c2ccc(Cl)c(Cl)c2)NC(=O)N1 (centres undefined) | 3 | 0 | 7 | nt | 0 | 11
CCn1c(C)c(CS(=O)(=O)c2ccccc2)[nH]c1=O | 3 | 7 | -1 | nt | 0 | 2
Cn1c2c(c(=O)n(C)c1=O)C(c1ccccc1Cl)C(C#N)=C(N)O2 (centres undefined) | nt | nt | -2 | nt | 0 | 6
CCOC(=O)C(C)Sc1nc2c(cnn2-c2ccc(C)cc2)c(=O)[nH]1 (centres undefined) | 43* | 0 | -14 | 1 | 1 | -14
COCCCNC(=O)c1c(N)n(/N=C/c2cccnc2)c2nc3ccccc3nc12 | 3 | 3 | 21 | 4 | 4 | 23
CN(C)c1ccc(/C=C/c2ccc3c4ccccc4ccc3[n+]2-c2ccccc2)cc1 | 83 | 11 | 58* | nt | ? | 30
CCOCCCNC(=O)c1ccc(N2CCCC2)c(NS(=O)(=O)c2ccc(C)cc2)c1 | 4 | -9 | 33* | nt | -2 | 58*
CS(=O)(=O)N(CC(=O)NC1CC2CCC1C2)c1ccc(Oc2ccccc2)cc1 (centres undefined) | 3 | -1 | -4 | nt | -1 | 7
Cc1csc(NC(=O)c2cc(-c3ccco3)nc3ccccc23)n1 | 4 | 2 | -15 | 3 | 2 | -1
CN(CCC#N)S(=O)(=O)c1ccc2[nH]cc(C(=O)NCCc3ccccc3)c(=O)c2c1 | 4 | -2 | -17 | -1 | 1 | -13
Cn1c(SCC(=O)N(C2CCCCC2)C2CCCCC2)nnc1-c1cccs1 | 28* | -1 | 2 | 2 | nt | -12
CC(=O)NC1=NN(C(C)=O)C(C)(c2cccs2)S1 (centres undefined) | 39* | 2 | -3 | 2 | 2 | -5
